{
  "source": "ChEMBL document CHEMBL3259712",
  "about": "“New 5-unsubstituted dihydropyridines with improved CaV1.3 selectivity as potential neuroprotective agents against ischemic injury” (J Med Chem, 2014)",
  "assay_type_in_all_cases": "functional",
  "key": {"SH-SY5Y [1]": {"test_system": "SH-SY5Y", "experiment": "Neuroprotective activity against rotenone-oligomycin A-induced oxidative stress in human SH-SY5Y cells assessed as protection at 0.3 uM co-incubated rot/oligo for 24 hrs by MTT assay relative to control"}, "SH-SY5Y [2]": {"test_system": "SH-SY5Y", "experiment": "Neuroprotective activity against rotenone-oligomycin A-induced oxidative stress in human SH-SY5Y cells assessed as protection incubated with rot/oligo for 8 hrs followed by treated with compound at 0.3 uM for 16 hrs by MTT assay relative to control"}, "SH-SY5Y [3]": {"test_system": "SH-SY5Y", "experiment": "Neuroprotective activity against rotenone-oligomycin A-induced oxidative stress in human SH-SY5Y cells assessed as survival incubated with rot/oligo for 8 hrs followed by treated with compound at 0.3 uM for 16 hrs by MTT assay (Rvb =70.6 +/- 1.8%)", "details": "read-out: Survival", "method_in_brief": "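SH-SY5Y cells cultured 24 h, then exposed to rotenone/oligomycin A (30/10 μM) for 8 h at 37 °C. Stressor removed; compound in 1% FBS medium added for 16 h. DMSO-only control. MTT reduction (5 mg/mL, 2 h, 37 °C; OD 540 nm). Survival relative to untreated basal; mean ± SEM of five to seven cultures in triplicate.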"}, "SH-SY5Y [4]": {"test_system": "SH-SY5Y", "experiment": "Neuroprotective activity against rotenone-oligomycin A-induced oxidative stress in human SH-SY5Y cells assessed as survival at 0.3 uM co-incubated rot/oligo for 24 hrs by MTT assay (Rvb =65.6 +/- 1.3%)", "details": "read-out: Survival"}},
  "data": [
    {"smiles": "COc1ccc2[nH]cc(CCNC(C)=O)c2c1", "note": "[MELATONIN]", "values": [
      {"measurement": "Activity", "setting": "SH-SY5Y [1]", "value": 44.7, "unit": "%"},
      {"measurement": "Activity", "setting": "SH-SY5Y [2]", "value": 58.3, "unit": "%"},
      {"measurement": "viability at 0.3 µM", "setting": "SH-SY5Y [3]", "value": 87.8, "unit": "%"},
      {"measurement": "viability at 0.3 µM", "setting": "SH-SY5Y [4]", "value": 82.5, "unit": "%"}
    ]}
  ]
}
